Results as given in ChEMBL document CHEMBL1128703, “Chromophore-modified antitumor anthracenediones: synthesis, DNA binding, and cytotoxic activity of 1,4-bis[(aminoalkyl)amino]benzo[g]-phthalazine-5,10-diones” (J Med Chem, 1995).

Tests used:
LoVo [1] = experiment: (§1) Inhibitory activity against human colon adenocarcinoma cell line LoVo/Dx.; assay type: functional, cell-based
Method in brief: (§2)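 LoVo and doxorubicin-resistant LoVo/Dx grown in Ham's F12 with 10% FCS, glutamine, BME vitamins, HEPES, pen/strep; 37 °C, CO2, mycoplasma-checked by DAPI. Seeded 2.5 × 10^4 cells/mL, preincubated 24 h, then drug exposure 144 h. MTT read-out at 570 nm; IC50 (μg/mL) as concentration inhibiting growth by 50%, at least three runs averaged.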

LoVo [2] = experiment: Inhibitory activity against human colon adenocarcinoma cell line LoVo.; assay type: functional, cell-based; method in brief: as §2
[3] = (§3) Resistance index as the ratio of IC50 value against LoVo/Dx to that of LoVo cell lines.; assay type: functional
Method in brief: (§4)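 LoVo and LoVo/Dx, each seeded 2.5 × 10^4 cells/mL, preincubated 24 h, exposed to drug 144 h; MTT formazan read at 570 nm. Resistance index = IC50 in LoVo/Dx divided by IC50 in LoVo.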

Nucleic Acid [4] = experiment: Ki value was measured for the binding of compound to DNA in ETN.; assay type: nucleic-acid assay, Bos taurus
Method in brief: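 UV-vis titration: DNA added to ligand at fixed concentration in 10 mM Tris, 2 mM EDTA, NaCl to ionic strength 0.15 M, pH 7.0, 25 °C. Bound/free ligand from absorbance at wavelength of largest change (isosbestic points present); intrinsic constant and site size fitted by least squares to the neighbour-exclusion equation.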

Nucleic Acid [5] = experiment: dichroism data for visible band in the compound to DNA in ETN.; assay type: nucleic-acid assay; settings: Bos taurus
Method in brief: (§5)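 Dichroism in Tris-EDTA-NaCl buffer, ionic strength 0.1, pH 7.0, 25 °C. CD given as Δε from ellipticity, path length and molar concentration. Linear dichroism with DNA oriented in rotating quartz cell at 600-800 rpm, four accumulations; ligand orientation angle derived from ligand/DNA reduced LD ratio, taking bases at 90°.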

LoVo [6] = experiment: as §3; assay type: functional, Homo sapiens; method in brief: as §4
HT-29 [7] = experiment: Inhibitory activity against human tumor cell line HT-29.; assay type: functional, cell-based
Method in brief: (§6)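 Fibrosarcoma HT-1080, colon HT-29, breast MCF-7 and melanoma A-375 adapted to complete RPMI 1640; seeded 2.5 × 10^4 cells/mL, preincubated 24 h, exposed to drug 144 h. MTT assay, formazan dissolved in DMSO, absorbance per well read; IC50 (M) taken as concentration giving 50% growth inhibition.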

MCF7 = experiment: Inhibitory activity against human tumor cell line MCF-7 breast adenocarcinoma.; assay type: functional, cell-based; method in brief: as §6
HT-1080 [8] = experiment: Inhibitory activity against human tumor cell line HT1080.; assay type: functional, cell-based; method in brief: as §6
A-375 = experiment: Inhibitory activity against human tumor cell line […] melanoma.; assay type: functional, cell-based; method in brief: as §6
HT-29 [9] = experiment: as §1; assay type: functional, cell-based; settings: in the assay text read “HT-29” for “LoVo/Dx”
HT-1080 [10] = experiment: inhibit the cellular growth by 50% was determined against human tumor cell line HT1080.; assay type: functional, cell-based; method in brief: as §6
Nucleic Acid [11] = experiment: dichroism data for visible band in the compound to calf thymus DNA in ETN.; assay type: nucleic-acid assay; settings: Bos taurus; method in brief: as §5
HT-29 [12] = experiment: Inhibitory activity against human tumor cell line HT-29; assay type: functional, cell-based; method in brief: as §6
HT-1080 [13] = experiment: Inhibitory activity against human tumor cell line HT1080; assay type: functional, cell-based; method in brief: as §6

IC50 (LoVo [1]) [nM]	IC50 (LoVo [2]) [nM]	SMILES	RI [3]	other results
1700	180	CCN(CC)CCNc1nnc(NCCN(CC)CC)c2c1C(=O)c1ccccc1C2=O	9.4	–
> 260000	> 8100	OCCNCCNc1nnc(NCCNCCO)c2cc3ccccc3cc12	–	–
1300	1400	O=C1c2ccccc2C(=O)c2c(NCc3ccccc3)nnc(NCc3ccccc3)c21	0.9	–
6000	43	COc1cccc2c1C(=O)c1c(O)c3c(c(O)c1C2=O)C[C@@](O)(C(=O)CO)C[C@@H]3O[C@H]1C[C@H](N)[C@H](O)[C@H](C)O1 [DOXORUBICIN]	139.5	–
39000	2700	Cl.O=C1c2ccccc2C(=O)c2c(NCCNCCO)nnc(NCCNCCO)c21	–	Ki (Nucleic Acid [4]): 47000 M⁻¹; LD (Nucleic Acid [5]): -0.13; IC50 (HT-29 [7]): 410 nM; IC50 (MCF7): 720 nM; RI (LoVo [6]): 14.4; IC50 (HT-1080 [8]): 1300 nM
36000	> 9600	OCCCNc1nnc(NCCCO)c2cc3ccccc3cc12	>3.7	–
1200	260	O=C1c2ccccc2C(=O)c2c(NCCN3CCCCC3)nnc(NCCN3CCCCC3)c21	4.6	–
440	73	CN(C)CCNc1nnc(NCCN(C)C)c2c1C(=O)c1ccccc1C2=O.Cl	6	IC50 (A-375): 33 nM; IC50 (HT-29 [7]): 9.4 nM; IC50 (MCF7): 0.95 nM; IC50 (HT-1080 [8]): 46 nM
–	–	CN(C)CCNc1nnc(N)c2c1C(=O)c1ccccc1C2=O	–	IC50 (HT-29 [9]): 6.5 nM; IC50 (HT-1080 [10]): 34 nM
1000	49	CN(C)CCCNc1nnc(NCCCN(C)C)c2c1C(=O)c1ccccc1C2=O	20.4	–
–	–	Cl.Nc1nnc(NCCNCCO)c2c1C(=O)c1ccccc1C2=O	–	IC50 (A-375): 0.47 nM; Ki (Nucleic Acid [4]): 45000 M⁻¹; LD (Nucleic Acid [11]): -0.13; IC50 (HT-29 [12]): 5.2 nM; IC50 (HT-1080 [13]): 8.3 nM; IC50 (MCF7): 47 nM
< 2000	76	Cl.O=C1c2ccccc2C(=O)c2c(NCCCO)nnc(NCCCO)c21	<26	–

SMILES	IC50 (LoVo [1]) [nM]	IC50 (LoVo [2]) [nM]	RI [3]	other results
O=C1c2ccccc2C(=O)c2c(NCCNCCO)ccc(NCCNCCO)c21 [AMETANTRONE]	92000	580	–	Ki (Nucleic Acid [4]): 340000 M⁻¹; LD (Nucleic Acid [5]): -0.13; RI (LoVo [6]): 158.6
O=C1c2c(O)ccc(O)c2C(=O)c2c(NCCNCCO)ccc(NCCNCCO)c21 [MITOXANTRONE]	530	9.7	54.6	IC50 (A-375): 26 nM; IC50 (HT-29 [7]): 17 nM; IC50 (MCF7): 20 nM; IC50 (HT-1080 [8]): 66 nM
